Data taken from ChEMBL document CHEMBL3124900, “Discovery and early clinical evaluation of BMS-605339, a potent and orally efficacious tripeptidic acylsulfonamide NS3 protease inhibitor for the treatment of hepatitis C virus infection” (J Med Chem, 2014).

What was measured:
[1] = Apparent terminal half life in Sprague-Dawley rat at 5 mg/kg, iv by LC/MS/MS analysis; type: ADME, organism-based; set-up: dose 5 mg/kg, route intravenous; settings: in vivo, read-out: betat1/2(app) (converted)
[2] = AUC in Sprague-Dawley rat at 15 mg/kg, po administered via gavage by LC/MS/MS analysis; type: ADME, organism-based; set-up: dose 15 mg/kg, route oral; settings: plasma
[3] = Oral bioavailability in Sprague-Dawley rat at 15 mg/kg administered via gavage by LC/MS/MS analysis; type: ADME, organism-based; settings: in vivo
[4] = Cytotoxicity against human HuH7 cells; type: cell-based; settings: Huh-7 cells
[5] = test system: Hepatitis C virus; experiment: Antiviral activity against Hepatitis C virus genotype 1b Con1 after 4 days by cell-based replicon assay; type: functional, organism-based, Hepacivirus hominis; settings: isolate Con1, 96 h
[6] = Whole body plasma clearance in Sprague-Dawley rat at 5 mg/kg, iv by LC/MS/MS analysis; type: ADME, organism-based; set-up: dose 5 mg/kg, route intravenous
[7] = Inhibition of Hepatitis C virus genotype 1a H77 recombinant NS3/4A protease expressed in Escherichia coli BL21 (DE3) cell using Ac-Asp-Glu-Asp(EDANS)-Glu-Glu-Abu[C(O)-O]-Ala-Ser-Lys(DABCYL)-NH2 as substrate by FRET assay; set-up: species or system Hepatitis C virus (isolate H77)
[8] = Drug uptake in Sprague-Dawley rat liver at 15 mg/kg, po administered via gavage measured after 24 hrs by LC/MS/MS analysis; type: ADME, organism-based; set-up: dose 15 mg/kg, route oral; settings: read-out: Drug uptake
Outline: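 Rats were dosed orally at 15 mg/kg, and liver and plasma were collected 24 h post-dose. Plasma was treated with two volumes of ACN containing internal standard. Tissue was homogenized in 2 volumes of 20% HBSS/80% ACN. Analysis was by LC/MS/MS on a C18 column at 60 °C, using an ammonium formate/formic acid water–methanol gradient, SRM detection and a 5 nM LLQ.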

[9] = Drug uptake in iv dosed Sprague-Dawley rat liver measured after 24 hrs by LC/MS/MS analysis; type: ADME, organism-based; settings: read-out: Drug uptake
[10] = (§1) AUC in intraduodenally dosed Sprague-Dawley rat plasma measured over 4 hrs by LC/MS/MS analysis; type: ADME, organism-based; set-up: time < 4 hr, route intraduodenal; settings: Sprague-Dawley, plasma
Outline: (§2)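 Abbreviated rat screen: surgically prepared rats were dosed intraduodenally. Plasma was sampled over 4 h, and liver was collected at the 4 h end point. Plasma was precipitated with two volumes of ACN plus internal standard. Liver was weighed and homogenized in 2 volumes of 20% Hanks buffered salt solution/80% ACN. Both were quantified by LC/MS/MS.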

[11] = test system: Liver; experiment: Drug uptake in intraduodenally dosed Sprague-Dawley rat liver measured per gm of tissue over 4 hrs by LC/MS/MS analysis; type: ADME, organism-based; settings: in vivo, other; outline: as §2
[12] = test system: Plasma; experiment: as §1; type: ADME, organism-based; set-up: time < 4 hr, route intraduodenal; settings: in vivo, other, 4 h, BLD = below limit of detection; outline: as §2
[13] = Drug uptake in Sprague-Dawley rat liver at 20 mg/kg, po administered via gavage measured after 8 hrs by LC/MS/MS analysis; type: ADME, organism-based; set-up: dose 20 mg/kg, route oral; settings: read-out: Drug uptake
[14] = Half life in dog liver microsomes at 3 uM by LC/MS/MS analysis; type: ADME, Canis lupus familiaris
Outline: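 Pooled liver microsomes were run in triplicate per species. Each incubation held 3 μM test compound in 0.1 M potassium phosphate pH 7.4 at 37 °C, with 0.9 mg/mL microsomal protein, 0.033 mM MgCl2 and an NADPH-regenerating system. Proteins were precipitated with two volumes of ACN containing internal standard, and supernatants were analysed by LC/MS/MS.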

[15] = Whole body plasma clearance in Beagle dog at 3 mg/kg, iv by LC/MS/MS analysis; type: ADME, organism-based, Canis lupus familiaris; set-up: dose 3 mg/kg, route intravenous
[16] = Drug uptake in Sprague-Dawley rat liver at 20 mg/kg, po administered via gavage measured after 4 hrs by LC/MS/MS analysis; type: ADME, organism-based; set-up: dose 20 mg/kg, route oral; settings: read-out: Drug uptake
[17] = Plasma concentration in Sprague-Dawley rat at 20 mg/kg, po administered via gavage measured after 8 hrs by LC/MS/MS analysis; type: ADME, organism-based; set-up: dose 20 mg/kg, route oral
[18] = AUC in Sprague-Dawley rat at 20 mg/kg, po administered via gavage by LC/MS/MS analysis; type: ADME, organism-based; set-up: dose 20 mg/kg, route oral; settings: plasma
[19] = AUC in Beagle dog at 3 mg/kg by LC/MS/MS analysis; type: ADME, organism-based, Canis lupus familiaris; set-up: dose 3 mg/kg; settings: plasma
[20] = Plasma concentration in Sprague-Dawley rat at 20 mg/kg, po administered via gavage measured after 4 hrs by LC/MS/MS analysis; type: ADME, organism-based; set-up: dose 20 mg/kg, route oral
[21] = Apparent terminal half life in Beagle dog at 3 mg/kg, iv by LC/MS/MS analysis; type: ADME, organism-based, Canis lupus familiaris; set-up: dose 3 mg/kg, route intravenous; settings: in vivo, read-out: betat1/2(app) (converted)

Compound	half-life [1]	AUC [2]	bioavailability [3]	CC50 [4]	EC50 [5]	clearance [6]	IC50 [7]	AUC at 4 h [10]	Drug uptake [11]	further results
CC[C@@H]1C[C@]1(NC(=O)[C@@H]1C[C@@H](Oc2nccc3cc(OC)ccc23)CN1C(=O)[C@@H](NC(=O)OC(C)(C)C)C(C)(C)C)C(=O)NS(=O)(=O)C1CC1	4.2 h	0.58 µM·h	4%	> 100000 nM	22 nM	17 mL/min/kg	6 nM	–	–	–
C=C[C@@H]1C[C@]1(NC(=O)[C@@H]1C[C@@H](Oc2ncc(OC)c3ccccc23)CN1C(=O)[C@@H](NC(=O)OC(C)(C)C)C(C)(C)C)C(=O)NS(=O)(=O)C1CC1	9.8 h	0.37 µM·h	–	76000 nM	19 nM	182 mL/min/kg	2 nM	0.28 µM·h	232200 ng	concentration at 24 h [8]: 4200 nM; concentration at 24 h [9]: 8000 nM
C=C[C@@H]1C[C@]1(NC(=O)[C@@H]1C[C@@H](Oc2nccc3cc(OC)ccc23)CN1C(=O)[C@@H](NC(=O)OC(C)(C)C)C(C)(C)C)C(=O)O	–	–	–	> 100000 nM	2000 nM	–	247 nM	–	–	AUC [12]: BLD; Drug uptake ([11]; BLD = below limit of detection): BLD
C=C[C@@H]1C[C@]1(NC(=O)[C@@H]1C[C@@H](Oc2nccc3cc(OC)ccc23)CN1C(=O)[C@@H](NC(=O)O[C@H]1CCOC1)C(C)(C)C)C(=O)NS(=O)(=O)C1CC1	0.67 h	0.13 µM·h	3%	> 100000 nM	70 nM	49 mL/min/kg	9 nM	–	–	–
C=C[C@@H]1C[C@]1(NC(=O)[C@@H]1C[C@@H](Oc2cc(-c3ccccc3)nc3cc(OC)ccc23)CN1C(=O)[C@@H](NC(=O)OC(C)(C)C)C(C)(C)C)C(=O)NS(=O)(=O)C1CC1	1 h	0.577 µM·h	–	–	4 nM	55 mL/min/kg	1 nM	0.077 µM·h	7850 ng	concentration at 8 h [13]: 600 nM; half-life at 3 µM [14]: 2.83 h; clearance [15]: 16 mL/min/kg; concentration at 4 h [16]: 5800 nM; concentration at 8 h [17]: 4 nM; AUC [18]: 0.73 µM·h; AUC [19]: 2 µM·h; concentration at 4 h [20]: 580 nM; half-life [21]: 0.6 h
C=C[C@@H]1C[C@]1(NC(=O)[C@@H]1C[C@@H](Oc2nccc3ccccc23)CN1C(=O)[C@@H](NC(=O)OC(C)(C)C)C(C)(C)C)C(=O)NS(=O)(=O)C1CC1	2.2 h	2.67 µM·h	–	> 100000 nM	60 nM	19 mL/min/kg	7 nM	0.75 µM·h	28094 ng	–
